# GSTO1 inh: counter-screen for RBBP9 inhibitors: inhibitors of human GSTO1. P78417. recombinant GSTO1, activity-based probe fluorescence polarization. inhibition, % at 5.96 µM. 300,000 tested, 1.1% active. AID 1974;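 active = inhibition above the campaign mean inhibition plus 3 SD, cut at about 35% in these data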;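 note: 0% = GSTO1-1 with DMSO and 100% = wells lacking GSTO1-1 enzyme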
# Target sequence (P78417 whole entry, looked up): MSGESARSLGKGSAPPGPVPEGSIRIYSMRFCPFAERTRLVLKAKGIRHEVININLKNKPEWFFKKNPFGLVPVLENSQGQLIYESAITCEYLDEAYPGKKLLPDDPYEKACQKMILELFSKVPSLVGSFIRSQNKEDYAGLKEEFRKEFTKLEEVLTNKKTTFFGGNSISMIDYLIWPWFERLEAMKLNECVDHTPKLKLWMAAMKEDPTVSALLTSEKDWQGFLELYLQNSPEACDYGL
# proCasp7 act: counter-screen: procaspase-7 (human) activation; recombinant procaspase-7, Ac-DEVD-pNA absorbance 405 nm; D23A/D198A/D206A triple mutant, cannot self-cleave; scale: DMSO 0, 5 µM enzyme 100; 330,000 tested, 0.093% active; activation, % at 8.5 µM;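 active = percent activation above the screen-wide mean plus 3 SD, cut at about 25% in these data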
#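 Assay system: Uncleavable procaspase-7 mutant enzyme | Input: 2 µM procaspase-7 mutant as dispensed | Timing: 1 h compound preincubation, 2 h substrate cleavage, 25 °C | Repeats: One well per compound | Control set: DMSO wells as 0%, DMSO with 5 µM added PC-7 as 100% | Technique: Epi-absorbance of released pNA at 405 nm, two timepoints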
# procasp3 activ: activators of human procaspase-3. P42574. recombinant procaspase-3 D3A, Ac-DEVD-pNA absorbance 405 nm. activation, % at 8.5 µM. 330,000 tested, 0.11% active. AID 463141;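 active = activation above the mean of all tested compounds plus 3 SD, cut at about 21% in these data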;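 note: 0% = DMSO alone and 100% = DMSO wells spiked with extra 5 µM PC-3 D3A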
#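 Evaluation: percent activation relative to control range; Material: Procaspase-3 D3A mutant, all three cleavage aspartates alanine; Compound: single dose, 8.5 µM nominal compound, 0.8% DMSO; Replication: one well per compound; Signal: absorbance at 405 nm, 0 and 120 min; Schedule: 1 h preincubation plus 2 h reaction at 25 °C.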
# EBNA-1 inhibitor: blocks EBNA-1 binding to DNA | EBNA-1 DNA binding, fluorescence polarization | inhibition, % at 14.8 µM | 300,000 tested, 0.34% active | AID 1950; in the data active = inhibition above about 28%
# ZTA DNA inh: blocks Epstein-Barr virus ZTA, an EBNA-1 counter-screen; P03206; ZTA-DNA binding, fluorescence polarization; inhibition, % at 11 µM; 320,000 tested, 0.15% active; in the data active = inhibition above about 33%
# Apaf1 inhib: blocks human Apaf-1 apoptosome activity | AID 489030 | 330,000 tested, 0.71% active | inhibition, % at 20 µM | O14727 | reconstituted apoptosome caspase-3 activity, DEVD-Rh110 fluorescence; active = inhibition of at least 40% at 20 µM;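 note: plate controls were DMSO wells for no effect and DEVD-CHO caspase inhibitor wells for full effect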
#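 Assay system: Apoptosome proteins | Medium: pH 7.5 Hepes buffer with CHAPS, BSA, DTT | Also added: Cytochrome c and DEVD-Rh110 substrate | Times: 30 min plus 50 min, RT | Detection: Rhodamine 110 fluorescence at Ex 480/Em 540 nm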
# GSTO1 confirm: GSTO1 (human) inhibition, confirmation; shares compounds with GSTO1 inh; recombinant GSTO1, probe fluorescence polarization; inhibition, % at 5.96 µM; 2,400 tested, 54% active;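 active = inhibition above the primary screen's cutoff, its mean inhibition plus 3 SD, cut at about 35% in these data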;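 note: loss of polarization as inhibitors block binding of rhodamine sulfonate ester activity probe; 0% = GSTO1 with DMSO and 100% = wells lacking GSTO1 enzyme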
# GSTO1 ABPP inh: GSTO1 (human) inhibition by gel ABPP. shares compounds with GSTO1 inh. recombinant GSTO1, gel ABPP SE-Rh probe fluorescence. inhibition, % at 1 µM. 130 tested, 30% active;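 active = inhibition of the enzyme GSTO1 above about 75%, limit read from the data; inactive = inhibition below that limit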
# Starred values were filed as active, the others as inactive; · = no result shown; + = active, no number. This is a sample that favours compounds with a hit; in the whole collection about 1.8% have one here.
SMILES,GSTO1 inh,proCasp7 act,procasp3 activ,EBNA-1 inhibitor,ZTA DNA inh,Apaf1 inhib,GSTO1 confirm,others
CCOc1cc(C2Nc3cccc4cccc(c34)N2)ccc1O,23,-2,1,-23,-13,15,·,
COC(=O)c1ccccc1S(=O)(=O)N1CCC(C(=O)NCCC2=CCCCC2)CC1,·,6,7,·,3,25,·,
CCc1cccc(C)c1NC(=O)C1CCCN1C(=O)NCc1ccccc1 (configuration not stated),8,-1,-7,-10,0,11,·,
CC(=O)c1ccc(OCC(=O)Nc2ccccc2C(=O)NC2CC2)cc1,1,0,-1,3,-14,8,·,
CC(C)CNC(=O)C1Nc2ccccc2C2C=CCC12 (configuration not stated),21,-19,-13,0,7,10,·,
C/C(=N\NS(=O)(=O)c1ccc(C)c([N+](=O)[O-])c1)c1cc2ccccc2o1,2,2,-4,10,-2,14,·,
CCN(CC)CCNC(=O)c1ccc(NC(=O)COc2ccc3c(c2)CCC3)cc1,·,12,1,·,6,28,·,
COc1cccc(CC2(CO)CCN(Cc3ccc(NC(C)=O)cc3)CC2)c1,-1,-2,-4,0,5,-2,·,
O=C(CSc1nc2ncc(Br)cc2[nH]1)Nc1ccc2c(c1)OCO2,45*,10,-1,-3,5,13,53*,
NN1C(=O)/C(=C\c2ccco2)SC1=S,43*,-28,-23,5,10,-12,16,
Clc1cccc(Cl)c1C1Nc2cccc3cccc(c23)N1,47*,10,-10,4,-20,25,9,
COc1ccc(N(CC2CO2)S(=O)(=O)c2ccccc2)cc1 (configuration not stated),70*,1,6,8,9,-6,86*,GSTO1 ABPP inh=19
CN(C)c1ccc(N=Cc2ccco2)cc1,73*,-18,-1,+,+,16,5,
O=[N+]([O-])c1ccc(O)c2ncccc12,45*,-7,9,-7,2,20,23,
CCOC(=O)NC1(Nc2cccc(Cl)c2)Oc2ccccc2O1,56*,-31,-24,-12,-9,·,4,
COc1ccc(-c2nn(-c3ccccc3)cc2C(=O)NC2CC2)cc1,·,1,11,·,-8,-7,·,
COC1=C/C(=C/c2c(N)n3c(nc2=O)sc2cc(S(C)(=O)=O)ccc23)C=CC1=O,-3,4,0,-5,-25,1,·,
CCC(SC1=NCCS1)C(=O)Nc1nnc(-c2ccccc2OC)s1 (configuration not stated),59*,-2,-14,0,9,17,61*,
O=c1[nH]c(CCl)nc2cc(-c3ccc(F)cc3)sc12,97*,2,6,3,5,16,94*,GSTO1 ABPP inh=82*
CSc1ccc(C(c2c(C)[nH][nH]c2=O)c2c(C)[nH][nH]c2=O)cc1,39*,-4,4,-9,-7,22,0,
CCn1cc([N+](=O)[O-])c(=O)c2cc(F)c(N3CCOCC3)cc21,2,-69,-11,-16,-10,5,·,
O=C1OCCN1C(=O)[C@H]1[C@H](c2ccc(Cl)cc2)C(c2ccccc2)=NN1c1ccccc1,·,-5,-4,·,·,30,·,
ClCc1cc2ccccc2nc1Cl,43*,13,7,3,-9,-9,95*,GSTO1 ABPP inh=40
CCCCCn1c(=O)c2ccccc2n2c(CCl)nnc12,84*,15,-5,-4,-17,13,95*,GSTO1 ABPP inh=63

# Screens (PubChem)
